Shown are actives, neighbours in structure and some others; about 2% of the full set was active somewhere.
CSN inh: inhibitors of CSN-mediated cullin deneddylation, primary screen, biochemical, fluorescence polarization, uHTS; inhibition, % at 12.5 µM; Purified CSN, SCF-Nedd8-OG deneddylation; actives 0.38% (n = 360,000); COP9 signalosome complex subunit 5 (Homo sapiens), Q92905;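 active = pattern-corrected inhibition above about 35%, with an unprinted fluorescence ratio check between 0.5 and 1.5, limit read from the data, passing the limit was not always enough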;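 also: 0% = enzyme with substrate and 100% = substrate without enzyme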
Target sequence (Q92905 whole entry, looked up, one chain of several): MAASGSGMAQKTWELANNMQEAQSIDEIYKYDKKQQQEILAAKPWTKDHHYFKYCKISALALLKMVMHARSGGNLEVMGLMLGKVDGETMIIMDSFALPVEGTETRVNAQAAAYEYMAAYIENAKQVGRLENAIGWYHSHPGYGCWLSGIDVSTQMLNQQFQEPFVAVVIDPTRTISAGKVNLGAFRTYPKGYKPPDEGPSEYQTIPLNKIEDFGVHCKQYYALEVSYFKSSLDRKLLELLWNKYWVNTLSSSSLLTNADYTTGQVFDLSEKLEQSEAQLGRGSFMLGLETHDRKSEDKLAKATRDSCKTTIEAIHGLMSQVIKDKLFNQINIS
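Assay system: Purified human Csn5 enzyme expressed in HEK293T cells | Amount: Enzyme 0.24 nM | Measured by: Fluorescence polarization readout | Medium: Tris/NaCl/DTT buffer, pH 7.5 | Compound dosing: One concentration, 12.5 µM, 0.25% DMSO | Times: 90 min incubation of compound, enzyme and substrate at room temperature | Control set: no-enzyme wells high, enzyme-with-substrate wells low | Read-out: % inhibition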
LMPTP block: LMPTP phosphatase inhibitors, primary screen, biochemical, fluorescence intensity, uHTS; recombinant LMPTP-A, OMFP fluorogenic substrate; inhibition, % at 20 µM; actives 0.22% (n = 360,000); AID 651560, 2012;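 active = compounds that cut the enzyme signal by at least half of the control window in the single-dose screen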;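 also: plate controls were DMSO wells with enzyme plus substrate for no effect and substrate without enzyme for full effect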
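test system = LMPTP-A | amount = 0.625 nM LMPTP-A final | reagent = fluorogenic phosphatase substrate OMFP at 400 µM final | incubation = 50 min at room temperature | benchmarks = no-enzyme low control, uninhibited high control | medium = Bis-Tris pH 6.0, DTT, detergent | signal = fluorescence intensity of OMFP turnover product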
STEP block: STEP phosphatase inhibitors, primary screen, biochemical, fluorescence intensity, uHTS; Tyrosine-protein phosphatase non-receptor type 5 (Homo sapiens), P54829; recombinant STEP, OMFP fluorogenic substrate; inhibition, % at 20 µM; actives 0.25% (n = 360,000);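 active = inhibition at 20 µM, scaled per plate between control wells, above about 37%, limit read from the data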;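 also: 0% = DMSO with enzyme and substrate and 100% = substrate only without enzyme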
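Assay system: isolated STEP enzyme. Buffer or medium: pH 6.0 Bis-Tris with DTT and Tween 20. Also added: fluorogenic phosphatase substrate OMFP at 25 µM final. Dosing: 20 µM, 1% DMSO. Timing: 20 min reaction, room temperature, in the dark. Measured by: fluorescence intensity, excitation 480 nm, emission 540 nm. Evaluation: normalized % inhibition.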
SUMO1 PPI mod: modulators of SUMO1 protein-protein interactions, primary screen, biochemical, uHTS; AID 602429, 2012; Small ubiquitin-related modifier 1 (Homo sapiens), P63165; inhibition, % at 20 µM; actives 0.33% (n = 360,000); SUMO1 binding to a labelled peptide, TR-FRET, 1 h; in the data active = inhibition above about 37%
Target sequence (P63165 whole entry, looked up): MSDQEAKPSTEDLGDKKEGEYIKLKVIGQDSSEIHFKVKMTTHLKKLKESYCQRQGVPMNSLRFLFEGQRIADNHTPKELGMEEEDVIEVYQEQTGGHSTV
DNMT1 inh: human DNMT1 methyltransferase inhibitors, primary screen, biochemical, molecular beacon, fluorescence, HinP1I cleavage, uHTS | actives 0.83% (n = 360,000) | AID 588458, 2011 | inhibition (reported as % activation of signal), % at 10 µM | DNA (cytosine-5)-methyltransferase 1 (Homo sapiens), P26358; in the data active = inhibition above about 50%
Scp-1 inhibitor: Scp-1 phosphatase inhibitors, primary screen, biochemical, colorimetric, uHTS. Recombinant Scp1, phosphopeptide, malachite green phosphate absorbance. actives 0.88% (n = 340,000). Carboxy-terminal domain RNA polymerase II polypeptide A small phosphatase 1 (Homo …. AID 493091, 2011. inhibition, % at 20 µM;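 active = inhibition above about 50% at 20 µM, limit read from the data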;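 also: plate controls were DMSO wells with enzyme for no effect and wells lacking enzyme for full effect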
Target sequence (Q9GZU7 76-261 limits assumed): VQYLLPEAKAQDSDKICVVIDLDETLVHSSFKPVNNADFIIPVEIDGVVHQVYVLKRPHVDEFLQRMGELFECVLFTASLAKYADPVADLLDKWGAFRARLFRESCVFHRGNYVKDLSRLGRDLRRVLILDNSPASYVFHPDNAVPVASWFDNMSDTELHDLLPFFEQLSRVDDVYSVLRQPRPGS
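Test system: SCP-1 phosphatase catalytic domain, residues 76-261 | Compound dosing: One concentration, 20 µM, with 1.0% DMSO | Schedule: 45 min room-temperature reaction, 5 min colour, 30 min stabiliser | Detection: Absorbance at 630 nm | Read-out basis: % inhibition of SCP-1 phosphate liberation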
DNMT1 interf DR: spectral interference with molecular beacon fluorescence, dose response, artefact control for DNMT1 inhibitor project, biochemical, fluorescent molecular beacon; IC50, µM; shares compounds with DNMT1 inh; 200 tested, under 10 active; spectral interference counter-screen; AID 602382, 2012; call rule not given here
DNMT1 confirm: DNMT1 methyltransferase inhibitor retest, confirmation, biochemical, molecular beacon, fluorescence, single concentration | shares compounds with DNMT1 inh | DNMT1 molecular beacon HinP1I cleavage | inhibition, % at 10 µM | actives 8% (n = 2,300) | AID 602385, 2012;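 active = average inhibition of at least 30% in the single-concentration confirmation test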
DNMT1 interf: shows spectral interference in the DNMT1 beacon assay; shares compounds with DNMT1 inh; DNMT1 molecular beacon spectral interference counterscreen, fluorescence 485/520; activation (fluorescence interference), % at 10 µM; actives 1% (n = 2,300); AID 602387;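 active = activation of at least 30% at 10 µM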;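 also: DNMT1 catalytic domain with a HinP1I cleavage step and a FAM/dabcyl DNA beacon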
* = called active by the depositor; · = no result shown.

SMILES	CSN inh	LMPTP block	STEP block	SUMO1 PPI mod	DNMT1 inh	Scp-1 inhibitor	DNMT1 confirm	DNMT1 interf	others
O=C1NC(=S)N/C1=C/c1ccc(Oc2ccc(C(F)(F)F)cc2[N+](=O)[O-])c(Cl)c1	4	-1	-2	-1	51*	8	1	3
CCCCN1C(=O)C(=O)NC[C@@H]1CCCCN	-5	-5	-1	0	0	-3	·	·
CSc1ccc(CN2CCN(C3CCCC3)C(CCO)C2)cc1 (stereo not drawn)	-1	-1	-2	0	8	-2	·	·
O=C1/C(=C/c2ccco2)Cc2ccccc21	4	-1	0	-16	59*	-2	5	1
CN(C)S(=O)(=O)n1cnc([C@@H]2[C@H]3C(=O)OC[C@@H]3C[C@@]23N=CN(Cc2ccccc2)C3=O)c1	0	-1	-1	2	1	-8	·	·
O=C(COc1coc(CN2CCc3ccccc3C2)cc1=O)N1CCOCC1	-1	0	-2	3	0	6	·	·
CCOc1ccccc1N1Cc2cc(C)c(C)cc2C1	4	3	0	-1	54*	-4	0	1
CCc1cccc(OCCCCN(CC)CC)c1	2	0	0	1	55*	-5	4	5
COc1cc(OC)cc(-c2c(-c3cccs3)c3cc(-c4ccc(SC)cc4)ccc3n2C)c1	18	2	1	-18	2	-5	·	·
COc1cccc2c1OCC(C(=O)O)C2 (stereo not drawn)	-3	-1	-1	-2	53*	-1	3	3
COC(=O)[C@@]1(C)CC[C@]2(C)CC[C@@]3(C)C(=CC(=O)C4[C@@]5(C)CC[C@H](O)C(C)(C)[C@@H]5CC[C@]43C)[C@H]2C1 (stereo partly drawn)	-4	1	0	-5	53*	0	-1	2
CCn1c2ccccc2c2cc(CN3CCN(S(=O)(=O)Cc4ccccc4)CC3)ccc21	-10	7	4	-3	60*	2	1	3
Cc1ccc(NC(=O)c2noc3c2CCC3)cc1C	23	9	12	8	95*	78*	9	-2
O=S(=O)(c1ccc(F)cc1)N1CCN(c2ccccc2)CC1	-8	-1	3	2	-2	-11	·	·
Cc1cc(SCC(=O)NC(=O)NCc2ccco2)nc2c(C)cccc12	9	-2	3	6	53*	41	0	0
c1ccc(OCCCCn2cnc3ccccc32)cc1	1	0	3	-1	74*	1	2	5
O=C1CC(NCC2CCCO2)C(=O)N1c1ccc(F)cc1 (stereo not drawn)	-4	-1	-1	5	81*	-4	3	3
Cc1cc(NCC(=O)Nc2ccc(C)c(S(=O)(=O)N3CCOCC3)c2)ccc1Br	8	1	-2	4	1	·	·	·
Cc1c(C(=O)OCC(=O)N2CC(=O)Nc3ccccc32)oc2ccc(Br)cc12	2	1	5	-1	51*	-6	1	2
Cc1ccc(C(=O)Nc2ccc(Nc3ccccc3)cc2)cc1C	6	3	1	1	-25	-24	·	·
C=C(C)C(=O)Nc1cccc(C2=NOC3(C2)C[C@H](C(N)=O)N(C(=O)CC)C3)c1 (stereo partly drawn)	23	0	3	62*	99*	64*	55*	1	DNMT1 interf DR=>99
COc1ccc(Cl)cc1-c1cc(C(=O)NCc2cccc(C(F)(F)F)c2)[nH]n1	-2	3	-2	2	58*	·	1	1
O=C(Nc1ccc(F)cc1)Nc1nnc(Cc2ccccc2F)s1	-1	-1	2	3	6	-8	·	·
Cc1cc(SCC(=O)NC(=O)NCc2ccco2)nc2ccccc12	2	2	2	4	-1	0	·	·
O=C(NCCc1cccc(Cl)c1)c1cccc(-n2cnnn2)c1	-1	-1	1	4	10	-5	·	·
SMILES	CSN inh	LMPTP block	STEP block	SUMO1 PPI mod	DNMT1 inh	Scp-1 inhibitor	DNMT1 confirm	DNMT1 interf	others
COc1cccc(/C=C/C(=O)Nc2ccc3nc4n(c(=O)c3c2)CCCC4)c1OC	-2	3	1	-2	1	2	·	·
CCc1cc(C(=O)N2CCCc3ccccc32)sc1C	2	1	1	17	1	-8	·	·
CCc1noc(C)c1C(=O)NCCN1C(=O)S/C(=C\c2ccc(OC)cc2)C1=O	-1	0	0	-25	0	-8	·	·
COc1nc(-c2ccccc2)ncc1S(=O)(=O)c1ccccc1	4	0	0	1	3	0	·	·
COCCCN(C(=O)c1cc2c(s1)CCC2)c1c(N)n(Cc2ccccc2)c(=O)[nH]c1=O	-2	3	-2	-1	10	7	·	·
Cc1cccc(NC(=O)Nc2nnc([C@@H]3C[C@H](O)[C@@H](CO)O3)s2)c1	-5	-1	0	-2	4	·	·	·
Nc1ccc(S(=O)(=O)Nc2nccs2)cc1N=Nc1ccccc1[N+](=O)[O-]	6	9	-1	16	77*	7	80*	-3	DNMT1 interf DR=>99
C[C@H]1CCCCO[C@H](CN(C)Cc2ccccc2)[C@@H](C)CN([C@@H](C)CO)C(=O)c2cc(NC(=O)CCC(F)(F)F)ccc2O1	-2	0	1	2	65*	·	5	4
Nc1c(C(=O)C2CC2)sc2nc(-c3ccccc3)cc(C(F)(F)F)c12	16	1	-41	-6	68*	-5	51*	37*
